In ChEMBL document CHEMBL1123045, “Synthesis of high specific activity [75Br]- and [77Br]bromperidol and tissue distribution studies in the rat” (J Med Chem, 1985):

Experiments:
Rattus norvegicus [1] = assay: Distribution in rat kidney, 30 min after intravenous administration, injected dose/gm; format: ADME, organism-based; settings: in vivo, 0.5 h
In short: (§1)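 [77Br]Bromperidol at high specific activity (50-100 µCi in 0.1 mL 0.9% NaCl, pH 3) given into the femoral vein of 300-320-g female Sprague-Dawley rats under light ether anesthesia. At each time point, groups of five were decapitated after cardiac-puncture blood sampling. Organs were dissected, blotted, weighed and gamma-counted against an injectate standard. Values are % injected dose/g, mean ± SD, n=5.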

Rattus norvegicus [2] = assay: Distribution in rat pancreas 15 min after intravenous administration, injected dose/gm; format: ADME, organism-based; settings: in vivo, 0.25 h
In short: (§2)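 Female Sprague-Dawley rats (300-320 g) under light ether anesthesia received a single injection of [77Br]-labeled tracer (50-100 µCi in 0.1 mL 0.9% NaCl, pH 3) into the femoral vein. Groups of five were decapitated at set times after a cardiac-puncture blood sample. Organs were dissected, blotted and weighed, and counted in a NaI(Tl) well γ-counter. Values are %ID/g against an injectate standard, mean ± SD (n=5).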

Rattus norvegicus [3] = assay: Distribution in rat heart 8 hr after intravenous administration, injected dose/gm; format: ADME, organism-based; settings: in vivo; in short: as §1
Rattus norvegicus [4] = assay: Distribution in rat uterus 5 min after intravenous administration, injected dose/gm; format: ADME, organism-based; settings: in vivo; in short: as §2
Rattus norvegicus [5] = assay: Distribution in brain of rat, 5 min after intravenous administered, injected dose/gm; format: ADME, organism-based; settings: in vivo; in short: as §1
Rattus norvegicus [6] = assay: Distribution in rat kidney, 8 hr after intravenous administration, injected dose/gm; format: ADME, organism-based; settings: in vivo; in short: as §1
Rattus norvegicus [7] = assay: Distribution in rat skin 6 hr after intravenous administration, injected dose/gm; format: ADME, organism-based; settings: in vivo; in short: as §2
Rattus norvegicus [8] = assay: Distribution in rat kidney, 5 min after intravenous administration, injected dose/gm; format: ADME, organism-based; settings: in vivo; in short: as §1
Rattus norvegicus [9] = assay: Distribution in rat heart 6 hr after intravenous administration, injected dose/gm; format: ADME, organism-based; settings: in vivo; in short: as §1
Rattus norvegicus [10] = assay: Distribution in blood of rat, 6 hr after intravenous administration, injected dose/gm; format: ADME, organism-based; settings: in vivo; in short: as §1
Rattus norvegicus [11] = assay: Distribution in rat kidney, 1 hr after intravenous administration, injected dose/gm; format: ADME, organism-based; settings: in vivo; in short: as §1
Rattus norvegicus [12] = assay: Distribution in blood of rat, 30 min after intravenous administration, injected dose/gm; format: ADME, organism-based; settings: in vivo, 0.5 h; in short: as §1
Rattus norvegicus [13] = assay: Distribution in brain of rat, 15 min after intravenous administered, injected dose/gm; format: ADME, organism-based; settings: in vivo, 0.25 h; in short: as §1
Rattus norvegicus [14] = assay: Distribution in rat spleen 30 min after intravenous administration, injected dose/gm; format: ADME, organism-based; settings: in vivo, 0.5 h; in short: as §2
Rattus norvegicus [15] = assay: Distribution in rat uterus 8 hr after intravenous administration, injected dose/gm; format: ADME, organism-based; settings: in vivo; in short: as §2
Rattus norvegicus [16] = assay: Distribution in rat kidney, 2 hr after intravenous administration, injected dose/gm; format: ADME, organism-based; settings: in vivo; in short: as §1
Rattus norvegicus [17] = assay: Distribution in rat lungs 6 hr after intravenous administration, injected dose/gm; format: ADME, organism-based, Lung; settings: in vivo; in short: as §2
Rattus norvegicus [18] = assay: Distribution in rat fat 2 hr after intravenous administration, injected dose/gm; format: ADME, organism-based, Adipose tissue; settings: in vivo; in short: as §1
Rattus norvegicus [19] = assay: Distribution in rat muscle 30 min after intravenous administration, injected dose/gm; format: ADME, organism-based, Muscle tissue; settings: in vivo, 0.5 h; in short: as §2
Rattus norvegicus [20] = assay: Distribution in rat uterus 2 hr after intravenous administration, injected dose/gm; format: ADME, organism-based; settings: in vivo; in short: as §2
Rattus norvegicus [21] = assay: Distribution in rat muscle 2 hr after intravenous administration, injected dose/gm; format: ADME, organism-based, Muscle tissue; settings: in vivo; in short: as §2
Rattus norvegicus [22] = assay: Distribution in rat pancreas 2 hr after intravenous administration, injected dose/gm; format: ADME, organism-based; settings: in vivo; in short: as §2
Rattus norvegicus [23] = assay: Distribution in rat liver 15 min after intravenous administration, injected dose/gm; format: ADME, organism-based; settings: in vivo, 0.25 h; in short: as §1
Rattus norvegicus [24] = assay: Distribution in rat muscle 15 min after intravenous administration, injected dose/gm; format: ADME, organism-based, Muscle tissue; settings: in vivo, 0.25 h; in short: as §2
Rattus norvegicus [25] = assay: Distribution in rat pancreas 8 hr after intravenous administration, injected dose/gm; format: ADME, organism-based; settings: in vivo; in short: as §2

O=C(CCCN1CCC(O)(c2ccc(Br)cc2)CC1)c1ccc(F)cc1 [BROMPERIDOL]
Distribution (Rattus norvegicus [1]): 5.01% | Distribution (Rattus norvegicus [2]): 4.72% | Distribution (Rattus norvegicus [3]): 0.3% | Distribution (Rattus norvegicus [4]): 1.91% | Distribution (Rattus norvegicus [5]): 2.26% | Distribution (Rattus norvegicus [6]): 1.77% | Distribution (Rattus norvegicus [7]): 0.14% | Distribution (Rattus norvegicus [8]): 4.96% | Distribution (Rattus norvegicus [9]): 0.39% | Distribution (Rattus norvegicus [10]): 0.03% | Distribution (Rattus norvegicus [11]): 4.11% | Distribution (Rattus norvegicus [12]): 0.08% | Distribution (Rattus norvegicus [13]): 3.04% | Distribution (Rattus norvegicus [14]): 4.43% | Distribution (Rattus norvegicus [15]): 1.15% | Distribution (Rattus norvegicus [16]): 2.93% | Distribution (Rattus norvegicus [17]): 1.24% | Distribution (Rattus norvegicus [18]): 0.18% | Distribution (Rattus norvegicus [19]): 0.23% | Distribution (Rattus norvegicus [20]): 1.07% | Distribution (Rattus norvegicus [21]): 0.15% | Distribution (Rattus norvegicus [22]): 3.76% | Distribution (Rattus norvegicus [23]): 2.19% | Distribution (Rattus norvegicus [24]): 0.32% | Distribution (Rattus norvegicus [25]): 2.05%
